# Measured values from different studies.
# Each line is one published result; the experiments were not run side by side.
# CNR1: Cannabinoid receptor 1 (CNR1, Homo sapiens, UniProt P21554)
# HTR2A: 5-hydroxytryptamine receptor 2A (HTR2A, Homo sapiens, UniProt P28223)
# Fatty acid-binding protein, intestinal T55A: Fatty acid-binding protein, intestinal (Homo sapiens, UniProt P12104, T55A)
# Oprm1: Mu-type opioid receptor (Oprm1, Mus musculus, UniProt P42866)
SMILES,target,effect on,mode,technique,notes,endpoint,value
CC(C)(NC(=O)c1nn(CCCCC(F)(F)F)c2ccccc12)c1cccc(C(N)=O)c1,CNR1,ligand displacement,,radioligand,cell membranes,Ki,0.21 µM
CCCCC/C=C\[C@H](C)/C=C\C/C=C\Cc1ccccc1CCCC(=O)N[C@H](C)CO,CNR1,β-arrestin recruitment,agonist,,,EC50,1.96 µM
CCOC(=O)c1ccc(OC(=O)CCCCCN=C(N)N)cc1,"Vitamin K-dependent protein C (PROC, Homo sapiens, UniProt P04070)",enzyme activity,inhibitor,,,IC50,0.157 µM
COc1cc2c3c(c1OC)-c1c(OC)ccc(Br)c1CC3N(C)CC2 (centres unmarked),HTR2A,cell-free assay,,radioligand,,Ki,0.373 µM
O=c1cc(CSc2ccc(N=Cc3ccc(F)cc3)cc2)occ1O,"PPO3 (Agaricus bisporus, UniProt C7FF04)",enzyme activity,inhibitor,absorbance,,IC50,53.5 µM
O=C(O)Cn1c(=O)n(Cc2ccc(Br)cc2F)c(=O)c2ccc(Cl)cc21,"Fatty acid-binding protein, intestinal T55A",ligand displacement,,fluorescence,,Kd,2.68 µM
CC(C)(NC(=O)c1nn(Cc2ccc(C#N)cc2)c2ccccc12)c1cccc(C(N)=O)c1,CNR1,ligand displacement,,radioligand,cell membranes,Ki,0.098 µM
CC(C)[C@@H](CN1CCc2ccccc2C1)NC(=O)c1cccc(-c2cccc(O)c2)c1,Oprm1,ligand displacement,,radioligand,,Ki,1.21 µM
CCCCC/C=C\C/C=C\C/C=C\Cc1ccccc1CCCC(=O)N[C@H](C)CO,CNR1,cAMP,agonist,,,EC50,0.315 µM
CC[C@H](C)[C@@H](C(=O)N1CCC[C@H]1c1nccs1)N(C)C(=O)[C@H](CC(C)C)N(C)C(=O)[C@H](Cc1ccc(OC)cc1)N(C)C(=O)/C=C(\C)OC,CNR1,β-arrestin recruitment,antagonist,,,IC50,11.6 µM
Cc1c(CC(=O)N[C@@H](CN2CCc3ccccc3C2)C(C)C)cccc1[N+](=O)[O-],Oprm1,ligand displacement,,radioligand,,Ki,0.15 µM
O=c1c2cc(Cl)ccc2[nH]c(=S)n1Cc1cccnc1,HTR2A,cell-free assay,,,,IC50,2.6 µM
COc1cc2c(cc1OC)CN(CCc1ccc(NC(=O)c3cccc4c(=O)c5cccc(OC)c5[nH]c34)cc1)CC2,"Histamine H4 receptor (HRH4, Homo sapiens, UniProt Q9H3N8)",cell-free assay,,,,Ki,> 10 µM
CC(C)(NC(=O)c1nn(CCCCCF)c2ccccc12)c1cccc(C(N)=O)c1,CNR1,ligand displacement,,radioligand,cell membranes,Ki,0.068 µM
Cc1oc(-c2ccccc2)nc1CCOc1cccc2c1ccn2CCC(=O)O,"Fatty acid-binding protein, intestinal T55A",ligand displacement,,fluorescence,,Kd,31.9 µM
CC(C)(C#N)CCCn1nc(C(=O)NC(C)(C)c2cccc(C(N)=O)c2)c2ccccc21,CNR1,ligand displacement,,radioligand,cell membranes,Ki,0.25 µM
CC(C)[C@H](CN1CCc2ccccc2C1)NC(=O)Cc1c[nH]c2ccccc12,Oprm1,ligand displacement,,radioligand,,Ki,0.42 µM
